This note sets out measurements from ChEMBL document CHEMBL1130191 (J Med Chem, 1997).

For one assay, the system named is B16. Put plainly: Inhibition of murine B16 Melanoma cell proliferation. It counts as functional, cell-based, Mus musculus. The procedure, abridged:
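Clonogenic assay: B16 melanoma cells (EMEM with 10% FCS, 37 °C, 5% CO2) seeded 200 per dish, attached 20 h, exposed to increasing drug concentrations 24 h, washed, regrown 12 days; methanol-fixed, crystal violet-stained, colonies >50 cells counted. IC50 is concentration giving 50% cloning efficiency versus untreated.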

In assay [1] the target is Protein kinase C alpha type (Homo sapiens, UniProt P17252). Put plainly: Inhibition of Protein kinase C alpha. An outline of the steps:
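Recombinant PKC-α, partially purified; protamine sulfate substrate without phosphatidylserine or diacylglycerol; γ-33P incorporation measured by spotting aliquots on P81 paper. Compounds serially diluted 10-fold in DMSO/water 50:50. Two independent experiments; IC50 in μM.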

A further assay relates to Bacillus cereus. Put plainly: Antimicrobial activity against Bacillus cereus. The assay is classed as functional. The procedure, abridged:
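B. cereus ATCC 14579 in Mueller-Hinton broth pH 7.4, compounds diluted in DMSO across 12 tubes spanning 100 to 0.05 μg/mL; growth read after 24 h at 27 °C; MIC taken as lowest inhibitory concentration. Disk diffusion screen also run: 6 mm paper disks carrying 300 μg drug in DMSO, 24 h at 27 °C.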

For assay [2], the system named is P388. Put plainly: Inhibition of P388 Leukemia cell proliferation. It counts as functional, cell-based. Particulars: Mus musculus. An outline of the steps: (§1)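 P388 murine leukemia cells exposed to a range of drug concentrations for 96 h at 37 °C; viability scored by neutral red staining; IC50 is the concentration giving 50% growth inhibition.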
The test system of assay [3] is DNA topoisomerase II (Bos taurus). Put plainly: Inhibition of calf thymus Topoisomerase-2.
Assay [4] has as its system DNA topoisomerase I (Bos taurus). Put plainly: Inhibition of calf thymus Topoisomerase-I.
Assay [5] relates to P388. Put plainly: Inhibition of P388 murine leukemia cell proliferation. The note with it: Mus musculus. The assay is classed as functional, cell-based. The procedure, abridged:
as §1

Molecules are shown by their SMILES. In brackets after ≈: the same amount, converted by molar mass.

On to `CC1OC(n2c3ccccc3c3c4c(c5c6ccccc6[nH]c5c32)C(=O)N(C)C4=O)C(O)C(O)C1O` (stereo in doubt; 14) [listing 1 of 2 here], for which the half-maximal inhibitory concentration (IC50) was 3.75 µM with B16 (Mus musculus, B16); more than 100 µM in assay [1]; 6.2 µM in the assay with P388 [2]. The compound further registered an MIC in the assay on Bacillus cereus of 3.1 µM (≈ 1.51 µg/mL).
As to `CN1C(=O)c2c(c3c4ccccc4n(C4OC(CO)C(O)C(O)C4O)c3c3[nH]c4ccccc4c23)C1=O` (stereo in doubt; 9) [listing 1 of 2 here], the MIC in assay [3] was more than 20 µM; in assay [4], 6 µM (≈ 3.01 µg/mL).
`CN1C(=O)c2c(c3c4ccccc4n(C4OC(CO)C(O)C(O)C4O)c3c3[nH]c4ccccc4c23)C1=O` (stereo in doubt; 8) [listing 1 of 2 here]: the values for the concentration for half-maximal inhibition (IC50) (with B16 (b16); in assay [1]) were 3.3 µM and more than 100 µM, respectively. This compound also had an MIC in the assay with Bacillus cereus of 12.4 µM (≈ 6.22 µg/mL).
`CC(=O)OCC1OC(n2c3ccccc3c3c4c(c5c6ccccc6[nH]c5c32)C(=O)N(C)C4=O)C(OC(C)=O)C(OC(C)=O)C1OC(C)=O` (stereo in doubt; 5): the MIC in assay [3] and in assay [4] was more than 15 µM throughout.
Regarding `CC(=O)OCC1OC(n2c3ccccc3c3c4c(c5c6ccccc6[nH]c5c32)C(=O)N(C)C4=O)C(OC(C)=O)C(OC(C)=O)C1OC(C)=O` (stereo in doubt; 3) [listing 1 of 2 here], the MIC in assay [3] and in assay [4] was more than 15 µM throughout.
For the compound `CC(=O)OCC1OC(n2c3ccccc3c3c4c(c5c6ccccc6[nH]c5c32)C(=O)N(C)C4=O)C(OC(C)=O)C(OC(C)=O)C1OC(C)=O` (stereo in doubt; 6) [listing 1 of 2 here], the MIC in assay [3] and in assay [4] was more than 15 µM throughout.
With `CN1C(=O)c2c(c3c4ccccc4n(C4OC(CO)C(O)C(O)C4O)c3c3[nH]c4ccccc4c23)C1=O` (stereo in doubt; 10) [listing 1 of 2 here], the results for the MIC in assay [3] and in assay [4] were more than 20 µM and 0.6 µM (≈ 0.301 µg/mL), respectively.
As for `CC(=O)OCC1OC(n2c3ccccc3c3c4c(c5c6ccccc6[nH]c5c32)C(=O)N(C)C4=O)C(OC(C)=O)C(OC(C)=O)C1OC(C)=O` (stereo in doubt; 6) [listing 2 of 2 here], the results for the IC50 (in the assay with B16 (b16); in assay [1]) were 75 µM and more than 100 µM, respectively.
Taken in the same sequence, the figures for `CN1C(=O)c2c(c3c4ccccc4n(C4OC(CO)C(O)C(O)C4O)c3c3[nH]c4ccccc4c23)C1=O` (stereo in doubt; 10) [listing 2 of 2 here] were 5.4 µM and 99 µM.
As for `CC1OC(n2c3ccccc3c3c4c(c5c6ccccc6[nH]c5c32)C(=O)N(C)C4=O)C(O)C(O)C1O` (stereo in doubt; 13) [listing 1 of 2 here], the concentration for half-maximal inhibition (IC50) in the assay with B16 (b16) came out at 4.75 µM; in assay [1], 82 µM. The MIC in the assay on Bacillus cereus was 103 µM (≈ 50 µg/mL).
`CC(=O)OCC1OC(n2c3ccccc3c3c4c(c5c6ccccc6[nH]c5c32)C(=O)N(C)C4=O)C(OC(C)=O)C(OC(C)=O)C1OC(C)=O` (stereo in doubt; 3) [listing 2 of 2 here]: the half-maximal inhibitory concentration (IC50) with B16 (b16) was 2.5 µM; in assay [1] it was more than 100 µM.
Regarding `CN1C(=O)c2c(c3c4ccccc4n(C4OC(CO)C(O)C(O)C4O)c3c3[nH]c4ccccc4c23)C1=O` (stereo in doubt; 9) [listing 2 of 2 here], in assay [1], the IC50 was determined as 62 µM.
As for `CO[C@H]1[C@H](O)[C@@H](O)[C@H](n2c3c(Cl)cccc3c3c4c(c5c6cccc(Cl)c6[nH]c5c32)C(=O)NC4=O)O[C@@H]1CO` [REBECCAMYCIN], the IC50 in the assay with P388 [5] was 0.5 µM; in assay [1], more than 100 µM. The MIC with Bacillus cereus (Bacillus cereus, read-out: MIC) was determined as 10.9 µM (≈ 6.22 µg/mL).
`CC(=O)OCC1OC(n2c3ccccc3c3c4c(c5c6ccccc6[nH]c5c32)C(=O)N(C)C4=O)C(OC(C)=O)C(OC(C)=O)C1OC(C)=O` (stereo in doubt; 4) [listing 1 of 2 here]: the MIC in assay [3] and in assay [4] was more than 15 µM in each case.
`CC1OC(n2c3ccccc3c3c4c(c5c6ccccc6[nH]c5c32)C(=O)N(C)C4=O)C(O)C(O)C1O` (stereo in doubt; 13) [listing 2 of 2 here]: the MIC in assay [3] and in assay [4] was more than 20 µM in each case.
`CO[C@H]1[C@H](O)[C@@H](O)[C@H](n2c3ccccc3c3c4c(c5c6ccccc6[nH]c5c32)C(=O)NC4=O)O[C@@H]1CO`: the MIC is more than 19 µM in assay [3]; 1.95 µM (≈ 0.978 µg/mL) in assay [4]; more than 97 µM with Bacillus cereus (Bacillus cereus, read-out: MIC). The half-maximal inhibitory concentration (IC50) in assay [1] is more than 100 µM; in the assay on P388 [2], 6.8 µM.
As for `CC(=O)OCC1OC(n2c3ccccc3c3c4c(c5c6ccccc6[nH]c5c32)C(=O)N(C)C4=O)C(OC(C)=O)C(OC(C)=O)C1OC(C)=O` (stereo in doubt; 4) [listing 2 of 2 here], the 50% inhibitory concentration (IC50) with B16 (b16) was 78 µM; in the assay on P388 [2], more than 15 µM. Further, the MIC in the assay on Bacillus cereus (Bacillus cereus, read-out: MIC) is more than 74 µM.
As to `CO[C@H]1[C@H](O)[C@@H](O)[C@H](n2c3c(Cl)cccc3c3c4c(c5c6cccc(Cl)c6[nH]c5c32)C(=O)N(C)C4=O)O[C@@H]1CO`, the IC50 with B16 (Mus musculus, B16) was 0.61 µM; in assay [1], more than 100 µM; in the assay with P388 [2] it was 0.6 µM. Moreover, the MIC with Bacillus cereus (Bacillus cereus, read-out: MIC) is more than 85 µM.
`CN1C(=O)c2c(c3c4ccccc4n(C4OC(CO)C(O)C(O)C4O)c3c3[nH]c4ccccc4c23)C1=O` (stereo in doubt; 7) [listing 1 of 2 here]: the MIC in assay [3] and in assay [4] was more than 20 µM each time.
Consider `CO[C@H]1[C@H](O)[C@@H](O)[C@H](n2c3ccccc3c3c4c(c5c6ccccc6[nH]c5c32)C(=O)N(C)C4=O)O[C@@H]1CO`, for which the IC50 in the assay on B16 (Mus musculus, B16) was 1.06 µM; in assay [1], more than 100 µM; in the assay with P388 [2], 0.7 µM. In addition, the MIC in assay [4] was 0.6 µM (≈ 0.309 µg/mL); with Bacillus cereus (Bacillus cereus, read-out: MIC), 1.55 µM (≈ 0.799 µg/mL).
Turning to `CN1C(=O)c2c(c3c4ccccc4n(C4OC(CO)C(O)C(O)C4O)c3c3[nH]c4ccccc4c23)C1=O` (stereo in doubt; 8) [listing 2 of 2 here], the results for the MIC in assay [3] and in assay [4] were more than 20 µM and 2 µM (≈ 1 µg/mL), respectively.
`CN1C(=O)c2c(c3c4ccccc4n(C4OC(CO)C(O)C(O)C4O)c3c3[nH]c4ccccc4c23)C1=O` (stereo in doubt; 7) [listing 2 of 2 here]: the IC50 worked out at 0.52 µM in the assay with B16 (b16), 59 µM in assay [1] and 6 µM in the assay with P388 [2]. Further, in the assay with Bacillus cereus (Bacillus cereus, read-out: MIC), the MIC is 6.2 µM (≈ 3.11 µg/mL).
Turning to `CC1OC(n2c3ccccc3c3c4c(c5c6ccccc6[nH]c5c32)C(=O)N(C)C4=O)C(O)C(O)C1O` (stereo in doubt; 14) [listing 2 of 2 here], the figures for the MIC in assay [3] and in assay [4] were more than 20 µM and 2 µM (≈ 0.971 µg/mL), respectively.
